Results taken from ChEMBL document CHEMBL5634162, “Cyclohexylalanine-Containing α-Helical Amphipathic Peptide Targets Cardiolipin, Rescuing Mitochondrial Dysfunction in Kidney Injury” (J Med Chem, 2024).
Active and inactive are the calls of the source. No cut-off for these calls is given here. Where a SMILES comes first, the peptide text is derived from it. Bridges are numbered along the chain shown (N, C = ends). Roman numbers before positions name the chains, in order. [ ]: non-standard residue; d: D form. The star is where a group is joined. 5TAMRA = CN(C)c1ccc2c(c1)Oc1cc(N(C)C)ccc1C21OC(=O)c2cc(C(=O)*)ccc21; Cha = N[C@@H](CC1CCCCC1)C(=O)O

System: not listed separately
Experiment: Drug localization in mitochondria of human HeLa cells at EC50 incubated for 3 hrs by fluorescence based assay
Format: ADME
`CC(=O)N[C@@H](CC1CCCCC1)C(=O)N[C@H]1CSSC[C@@H](C(=O)N[C@@H](CCCNC(=N)N)C(N)=O)NC(=O)[C@H](CC2CCCCC2)NC(=O)[C@H](CCCNC(=N)N)NC(=O)[C@H](CCCNC(=N)N)NC(=O)[C@H](CC(C)C)NC(=O)[C@H](CC2CCCCC2)NC(=O)[C@H](CCCNC(=N)N)NC(=O)[C@@H](NC(=O)[C@H](CC2CCCCC2)NC(=O)c2ccc3c(c2)C(=O)OC32c3ccc(N(C)C)cc3Oc3cc(N(C)C)ccc32)CSSC[C@@H](C(=O)N[C@@H](CCCNC(=N)N)C(N)=O)NC(=O)[C@H](CC2CCCCC2)NC(=O)[C@H](CCCNC(=N)N)NC(=O)[C@H](CCCNC(=N)N)NC(=O)[C@H](CC(C)C)NC(=O)[C@H](CC2CCCCC2)NC(=O)[C@H](CCCNC(=N)N)NC1=O` (I: Ac-[Cha]CR[Cha]LRR[Cha]CR-NH2 / II: 5TAMRA-[Cha]CR[Cha]LRR[Cha]CR-NH2; disulfide I:2-II:9, I:9-II:2) gave a Drug uptake of 53%.
Work on `CC(=O)N[C@@H](CC(C)C)C(=O)N[C@H]1CSSC[C@@H](C(=O)N[C@@H](CCCNC(=N)N)C(N)=O)NC(=O)[C@H](CC2CCCCC2)NC(=O)[C@H](CCCNC(=N)N)NC(=O)[C@H](CCCNC(=N)N)NC(=O)[C@H](CC2CCCCC2)NC(=O)[C@H](CC(C)C)NC(=O)[C@H](CCCNC(=N)N)NC(=O)[C@@H](NC(=O)[C@H](CC(C)C)NC(=O)c2ccc3c(c2)C(=O)OC32c3ccc(N(C)C)cc3Oc3cc(N(C)C)ccc32)CSSC[C@@H](C(=O)N[C@@H](CCCNC(=N)N)C(N)=O)NC(=O)[C@H](CC2CCCCC2)NC(=O)[C@H](CCCNC(=N)N)NC(=O)[C@H](CCCNC(=N)N)NC(=O)[C@H](CC2CCCCC2)NC(=O)[C@H](CC(C)C)NC(=O)[C@H](CCCNC(=N)N)NC1=O` (I: Ac-LCRL[Cha]RR[Cha]CR-NH2 / II: 5TAMRA-LCRL[Cha]RR[Cha]CR-NH2; disulfide I:2-II:9, I:9-II:2) yielded a Drug uptake of 53%.
In the case of `CC(=O)N[C@@H](CC1CCCCC1)C(=O)N[C@H]1CSSC[C@@H](C(=O)N[C@@H](CCCNC(=N)N)C(N)=O)NC(=O)[C@H](CC(C)C)NC(=O)[C@H](CCCNC(=N)N)NC(=O)[C@H](CCCNC(=N)N)NC(=O)[C@H](CC(C)C)NC(=O)[C@H](CC2CCCCC2)NC(=O)[C@H](CCCNC(=N)N)NC(=O)[C@@H](NC(=O)[C@H](CC2CCCCC2)NC(=O)c2ccc3c(c2)C(=O)OC32c3ccc(N(C)C)cc3Oc3cc(N(C)C)ccc32)CSSC[C@@H](C(=O)N[C@@H](CCCNC(=N)N)C(N)=O)NC(=O)[C@H](CC(C)C)NC(=O)[C@H](CCCNC(=N)N)NC(=O)[C@H](CCCNC(=N)N)NC(=O)[C@H](CC(C)C)NC(=O)[C@H](CC2CCCCC2)NC(=O)[C@H](CCCNC(=N)N)NC1=O` (I: Ac-[Cha]CR[Cha]LRRLCR-NH2 / II: 5TAMRA-[Cha]CR[Cha]LRRLCR-NH2; disulfide I:2-II:9, I:9-II:2), the Drug uptake is reported as 53%.
Molecule `CC(=O)N[C@@H](CC1CCCCC1)C(=O)N[C@H]1CSSC[C@@H](C(=O)N[C@@H](CCCNC(=N)N)C(N)=O)NC(=O)[C@H](CC(C)C)NC(=O)[C@H](CCCNC(=N)N)NC(=O)[C@H](CCCNC(=N)N)NC(=O)[C@H](CC2CCCCC2)NC(=O)[C@H](CC2CCCCC2)NC(=O)[C@H](CCCNC(=N)N)NC(=O)[C@@H](NC(=O)[C@H](CC2CCCCC2)NC(=O)c2ccc3c(c2)C(=O)OC32c3ccc(N(C)C)cc3Oc3cc(N(C)C)ccc32)CSSC[C@@H](C(=O)N[C@@H](CCCNC(=N)N)C(N)=O)NC(=O)[C@H](CC(C)C)NC(=O)[C@H](CCCNC(=N)N)NC(=O)[C@H](CCCNC(=N)N)NC(=O)[C@H](CC2CCCCC2)NC(=O)[C@H](CC2CCCCC2)NC(=O)[C@H](CCCNC(=N)N)NC1=O` (I: Ac-[Cha]CR[Cha][Cha]RRLCR-NH2 / II: 5TAMRA-[Cha]CR[Cha][Cha]RRLCR-NH2; disulfide I:2-II:9, I:9-II:2) has a Drug uptake of 53%.
Molecule `CC(=O)N[C@@H](CC(C)C)C(=O)N[C@H]1CSSC[C@@H](C(=O)N[C@@H](CCCNC(=N)N)C(N)=O)NC(=O)[C@H](CC(C)C)NC(=O)[C@H](CCCNC(=N)N)NC(=O)[C@H](CCCNC(=N)N)NC(=O)[C@H](CC(C)C)NC(=O)[C@H](CC2CCCCC2)NC(=O)[C@H](CCCNC(=N)N)NC(=O)[C@@H](NC(=O)[C@H](CC(C)C)NC(=O)c2ccc3c(c2)C(=O)OC32c3ccc(N(C)C)cc3Oc3cc(N(C)C)ccc32)CSSC[C@@H](C(=O)N[C@@H](CCCNC(=N)N)C(N)=O)NC(=O)[C@H](CC(C)C)NC(=O)[C@H](CCCNC(=N)N)NC(=O)[C@H](CCCNC(=N)N)NC(=O)[C@H](CC(C)C)NC(=O)[C@H](CC2CCCCC2)NC(=O)[C@H](CCCNC(=N)N)NC1=O` (I: Ac-LCR[Cha]LRRLCR-NH2 / II: 5TAMRA-LCR[Cha]LRRLCR-NH2; disulfide I:2-II:9, I:9-II:2) has a Drug uptake of 53%.
For `CC(=O)N[C@@H](CC(C)C)C(=O)N[C@H]1CSSC[C@@H](C(=O)N[C@@H](CCCNC(=N)N)C(N)=O)NC(=O)[C@H](CC2CCCCC2)NC(=O)[C@H](CCCNC(=N)N)NC(=O)[C@H](CCCNC(=N)N)NC(=O)[C@H](CC2CCCCC2)NC(=O)[C@H](CC2CCCCC2)NC(=O)[C@H](CCCNC(=N)N)NC(=O)[C@@H](NC(=O)[C@H](CC(C)C)NC(=O)c2ccc3c(c2)C(=O)OC32c3ccc(N(C)C)cc3Oc3cc(N(C)C)ccc32)CSSC[C@@H](C(=O)N[C@@H](CCCNC(=N)N)C(N)=O)NC(=O)[C@H](CC2CCCCC2)NC(=O)[C@H](CCCNC(=N)N)NC(=O)[C@H](CCCNC(=N)N)NC(=O)[C@H](CC2CCCCC2)NC(=O)[C@H](CC2CCCCC2)NC(=O)[C@H](CCCNC(=N)N)NC1=O` (I: Ac-LCR[Cha][Cha]RR[Cha]CR-NH2 / II: 5TAMRA-LCR[Cha][Cha]RR[Cha]CR-NH2; disulfide I:2-II:9, I:9-II:2), the Drug uptake was 53%.
With `CC(=O)N[C@@H](CC1CCCCC1)C(=O)N[C@H]1CSSC[C@@H](C(=O)N[C@@H](CCCNC(=N)N)C(N)=O)NC(=O)[C@H](CC(C)C)NC(=O)[C@H](CCCNC(=N)N)NC(=O)[C@H](CCCNC(=N)N)NC(=O)[C@H](CC(C)C)NC(=O)[C@H](CC(C)C)NC(=O)[C@H](CCCNC(=N)N)NC(=O)[C@@H](NC(=O)[C@H](CC2CCCCC2)NC(=O)c2ccc3c(c2)C(=O)OC32c3ccc(N(C)C)cc3Oc3cc(N(C)C)ccc32)CSSC[C@@H](C(=O)N[C@@H](CCCNC(=N)N)C(N)=O)NC(=O)[C@H](CC(C)C)NC(=O)[C@H](CCCNC(=N)N)NC(=O)[C@H](CCCNC(=N)N)NC(=O)[C@H](CC(C)C)NC(=O)[C@H](CC(C)C)NC(=O)[C@H](CCCNC(=N)N)NC1=O` (I: Ac-[Cha]CRLLRRLCR-NH2 / II: 5TAMRA-[Cha]CRLLRRLCR-NH2; disulfide I:2-II:9, I:9-II:2) the Drug uptake was 53%.
Work on `CC(=O)N[C@@H](CC1CCCCC1)C(=O)N[C@H]1CSSC[C@@H](C(=O)N[C@@H](CCCNC(=N)N)C(N)=O)NC(=O)[C@H](CC2CCCCC2)NC(=O)[C@H](CCCNC(=N)N)NC(=O)[C@H](CCCNC(=N)N)NC(=O)[C@H](CC(C)C)NC(=O)[C@H](CC(C)C)NC(=O)[C@H](CCCNC(=N)N)NC(=O)[C@@H](NC(=O)[C@H](CC2CCCCC2)NC(=O)c2ccc3c(c2)C(=O)OC32c3ccc(N(C)C)cc3Oc3cc(N(C)C)ccc32)CSSC[C@@H](C(=O)N[C@@H](CCCNC(=N)N)C(N)=O)NC(=O)[C@H](CC2CCCCC2)NC(=O)[C@H](CCCNC(=N)N)NC(=O)[C@H](CCCNC(=N)N)NC(=O)[C@H](CC(C)C)NC(=O)[C@H](CC(C)C)NC(=O)[C@H](CCCNC(=N)N)NC1=O` (I: Ac-[Cha]CRLLRR[Cha]CR-NH2 / II: 5TAMRA-[Cha]CRLLRR[Cha]CR-NH2; disulfide I:2-II:9, I:9-II:2) yielded a Drug uptake of 53%.
Molecule `CC(=O)N[C@@H](CC(C)C)C(=O)N[C@H]1CSSC[C@@H](C(=O)N[C@@H](CCCNC(=N)N)C(N)=O)NC(=O)[C@H](CC2CCCCC2)NC(=O)[C@H](CCCNC(=N)N)NC(=O)[C@H](CCCNC(=N)N)NC(=O)[C@H](CC(C)C)NC(=O)[C@H](CC(C)C)NC(=O)[C@H](CCCNC(=N)N)NC(=O)[C@@H](NC(=O)[C@H](CC(C)C)NC(=O)c2ccc3c(c2)C(=O)OC32c3ccc(N(C)C)cc3Oc3cc(N(C)C)ccc32)CSSC[C@@H](C(=O)N[C@@H](CCCNC(=N)N)C(N)=O)NC(=O)[C@H](CC2CCCCC2)NC(=O)[C@H](CCCNC(=N)N)NC(=O)[C@H](CCCNC(=N)N)NC(=O)[C@H](CC(C)C)NC(=O)[C@H](CC(C)C)NC(=O)[C@H](CCCNC(=N)N)NC1=O` (I: Ac-LCRLLRR[Cha]CR-NH2 / II: 5TAMRA-LCRLLRR[Cha]CR-NH2; disulfide I:2-II:9, I:9-II:2) has a Drug uptake of 53%.
For `CC(=O)N[C@@H](CC(C)C)C(=O)N[C@H]1CSSC[C@@H](C(=O)N[C@@H](CCCNC(=N)N)C(N)=O)NC(=O)[C@H](CC(C)C)NC(=O)[C@H](CCCNC(=N)N)NC(=O)[C@H](CCCNC(=N)N)NC(=O)[C@H](CC2CCCCC2)NC(=O)[C@H](CC(C)C)NC(=O)[C@H](CCCNC(=N)N)NC(=O)[C@@H](NC(=O)[C@H](CC(C)C)NC(=O)c2ccc3c(c2)C(=O)OC32c3ccc(N(C)C)cc3Oc3cc(N(C)C)ccc32)CSSC[C@@H](C(=O)N[C@@H](CCCNC(=N)N)C(N)=O)NC(=O)[C@H](CC(C)C)NC(=O)[C@H](CCCNC(=N)N)NC(=O)[C@H](CCCNC(=N)N)NC(=O)[C@H](CC2CCCCC2)NC(=O)[C@H](CC(C)C)NC(=O)[C@H](CCCNC(=N)N)NC1=O` (I: Ac-LCRL[Cha]RRLCR-NH2 / II: 5TAMRA-LCRL[Cha]RRLCR-NH2; disulfide I:2-II:9, I:9-II:2), the Drug uptake was 53%.

System: Lipid bilayer
Experiment: Binding affinity to DLCL-rich POPC/POPE by fluorescence based analysis
With `CC(=O)N[C@@H](CC1CCCCC1)C(=O)N[C@@H](CS)C(=O)N[C@@H](CCCNC(=N)N)C(=O)N[C@@H](CC(C)C)C(=O)N[C@@H](CC1CCCCC1)C(=O)N[C@@H](CCCNC(=N)N)C(=O)N[C@@H](CCCNC(=N)N)C(=O)N[C@@H](CC1CCCCC1)C(=O)N[C@@H](CS)C(=O)N[C@@H](CCCNC(=N)N)C(N)=O` (Ac-[Cha]CRL[Cha]RR[Cha]CR-NH2) the Activity was “Active”.

System: Lipid bilayer
Experiment: Binding affinity to cardiolipin-rich POPC/POPE by fluorescence based analysis
Method in brief: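 NBD-labelled peptide monomer at 1 μM in PBS, mixed with liposomes of POPC/POPE (2:1) containing 10% CL, with CL-free POPC/POPE liposomes for comparison. Association was followed by NBD fluorescence (ex 467/em 536 nm), n = 3. For dissociation, liposomes were at 100 μM and unlabelled acetylated peptide was added stepwise up to 40 μM, with a 10 min dark incubation before each read.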
With `CC(=O)N[C@@H](CC1CCCCC1)C(=O)N[C@@H](CS)C(=O)N[C@@H](CCCNC(=N)N)C(=O)N[C@@H](CC(C)C)C(=O)N[C@@H](CC1CCCCC1)C(=O)N[C@@H](CCCNC(=N)N)C(=O)N[C@@H](CCCNC(=N)N)C(=O)N[C@@H](CC1CCCCC1)C(=O)N[C@@H](CS)C(=O)N[C@@H](CCCNC(=N)N)C(N)=O` (Ac-[Cha]CRL[Cha]RR[Cha]CR-NH2) the Activity was “Active”.
